# Only some compounds are listed: those with a hit (about 5.9% of all), similar ones and a draw of the others.
# IDH1 mut inh: inhibitors of human IDH1 R132H; IDH1 R132H reductase, diaphorase/resazurin fluorescence, 60 min; inhibition, % at 10 µM; 70,000 tested, 0.18% active; AID 624101; in the data active = inhibition above about 34%; inconclusive = no clear call, values can overlap the other calls; inactive = below about 11%;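 also: 0% = DMSO and 100% = no enzyme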
# Target sequence (O75874 whole entry R132H): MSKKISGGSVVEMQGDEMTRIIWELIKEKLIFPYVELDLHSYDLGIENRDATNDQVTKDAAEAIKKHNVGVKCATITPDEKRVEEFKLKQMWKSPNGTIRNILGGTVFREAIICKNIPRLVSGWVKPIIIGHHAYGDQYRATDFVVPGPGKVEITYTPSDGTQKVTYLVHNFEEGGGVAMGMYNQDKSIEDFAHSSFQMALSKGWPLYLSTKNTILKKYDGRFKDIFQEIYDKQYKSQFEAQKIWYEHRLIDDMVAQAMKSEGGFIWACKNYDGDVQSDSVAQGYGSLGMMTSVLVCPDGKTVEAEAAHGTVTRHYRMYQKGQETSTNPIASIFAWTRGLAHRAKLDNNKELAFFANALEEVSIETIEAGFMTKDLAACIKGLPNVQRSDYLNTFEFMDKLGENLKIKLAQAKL
# Pf Dd2 growth: P. falciparum Dd2 growth inhibition; activity change, % at 10 µM; SYBR Green, 72 h; stronger effect = lower value; 94,000 tested, 2.3% active; in the data active = activity change below about -80%; inconclusive = no clear call, values can overlap the other calls
# GASC1 inh: blocks human GASC-1 (KDM4C) demethylase activity; Q9H3R0; inhibition, % at 12.5 µM; GST-KDM4C 2-372, H3K9me3 peptide, LANCE TR-FRET; 96,000 tested, 0.15% active;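 active = mean replicate inhibition above about 25%, with at least 55% of replicates also reaching it, limit read from the data, passing the limit was not always enough; inconclusive = only one of those two conditions met; inactive = neither condition met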
#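 Material: N-terminal GST-fused human GASC-1 (KDM4C) fragment, residues 2-372. Input: 10 nM enzyme. Incubation: enzyme reaction 30 min, then detection 60 min, both room temperature. Doses: one test concentration per compound. Read-out basis: inhibition from TR-FRET ratio decrease. Detection: LANCE TR-FRET, excitation 340 nm, emissions 618 and 671 nm.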
# T cruzi growth-1: blocks T. cruzi growth in NIH3T3 culture; 77,000 tested, 5.9% active; T. cruzi beta-gal in NIH3T3, GalScreen luminescence, 90 h; inhibition, % at 8.34 µM;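 active = mean inhibition above about 93%, with at least 55% of replicates each passing it, limit read from the data, passing the limit was not always enough; inconclusive = only one of those two conditions holds; inactive = neither condition holds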
# T cruzi growth-2: inhibitors of T. cruzi proliferation | 5,600 tested, 72% active | shares compounds with T cruzi growth-1 | inhibition, % at 8.35 µM | T. cruzi beta-gal in NIH3T3, GalScreen luminescence, 90 h;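 active = mean replicate inhibition above about 95% and at least 55% of replicates individually reaching it, limit read from the data; inconclusive = only one of the two criteria is met; inactive = neither criterion is met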
# T cruzi growth-3: blocks T. cruzi growth in NIH3T3 host cells. inhibition, % at 2.09 µM. T. cruzi beta-gal in NIH3T3, GalScreen luminescence, 90 h. 5,600 tested, 21% active. shares compounds with T cruzi growth-1;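 active = mean inhibition above about 95%, with at least 55% of replicates also reaching it, limit read from the data; inconclusive = meets just one of the two conditions; inactive = meets neither condition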;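 also: plate controls were neutral control median for no effect and positive control median for full effect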
# 3T3 cytotox: NIH/3T3 (mouse) viability loss | shares compounds with T cruzi growth-1 | NIH/3T3 viability, CellTiter-Glo ATP luminescence, 90 h | cytotoxicity (signal decrease), % at 8.35 µM | 5,600 tested, 14% active | AID 651742;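 active = mean signal decrease across replicates above about 35% based on untreated-well scatter, with enough replicates individually passing, limit read from the data; inconclusive = no rule stated though some were filed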;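 also: 0% = median of neutral control wells and 100% = median of positive control wells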
# NIH3T3 tox 2: NIH/3T3 (mouse) viability loss; shares compounds with T cruzi growth-1; NIH/3T3 viability, CellTiter-Glo ATP luminescence, 90 h; inhibition, % at 24.9 µM; 5,600 tested, 56% active;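 active = mean loss of cell viability signal at or above a set limit, and enough replicates individually reaching it; inconclusive = meets only the mean limit or only the replicate share; inactive = meets neither condition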;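 also: 0% = median of neutral control wells and 100% = median of positive control wells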
# * = called active by the depositor; ? = inconclusive; · = not tested or not shown.
SMILES,IDH1 mut inh,Pf Dd2 growth,GASC1 inh,T cruzi growth-1,T cruzi growth-2,T cruzi growth-3,3T3 cytotox,NIH3T3 tox 2
Cc1ccc(S(=O)(=O)N(C)C[C@@H]2OCCCC[C@@H](C)Oc3ccc(NC(=O)Cc4ccccc4)cc3C(=O)N([C@@H](C)CO)C[C@H]2C)cc1,0,-70,1,64,·,·,·,·
COc1ccc(CN(C)C[C@H]2Oc3ccc(NS(=O)(=O)c4ccc(C)cc4)cc3CC(=O)N([C@H](C)CO)C[C@H]2C)cc1,1,-17,-6,115*,108*,37,9,?
Cc1ccc(S(=O)(=O)N(C)C[C@@H]2Oc3ccc(NC(=O)C4CC4)cc3C(=O)N([C@H](C)CO)C[C@@H]2C)cc1,0,2,0,24,·,·,·,·
CCCC#Cc1cnc2c(c1)C(=O)N([C@H](C)CO)C[C@@H](C)[C@@H](CN(C)S(=O)(=O)c1ccccc1)O2,0,-47,6,88,·,·,·,·
Cc1noc(C)c1S(=O)(=O)Nc1ccc2c(c1)C(=O)N([C@@H](C)CO)C[C@H](C)[C@H](CN(C)Cc1ccncc1)OCCCC[C@H](C)O2,7,-33,1,51,·,·,·,·
Cc1ccc(-c2ccc3c(c2)O[C@@H](CN(C)S(C)(=O)=O)[C@H](C)CN([C@H](C)CO)S3(=O)=O)cc1,0,-44,-2,102*,4,-31,20,72*
O=C(C[C@H]1C[C@H]2c3cc(NC(=O)NC4CCCC4)ccc3O[C@H]2[C@@H](CO)O1)NCc1ccc(Cl)cc1,1,-14,-1,105*,2,-7,6,-1
C[C@@H]1CN([C@@H](C)CO)S(=O)(=O)c2ccc(-c3ccccc3)cc2O[C@H]1CN(C)Cc1cccc(F)c1,-1,-65,-1,122*,99*,?,40*,103*
O=C(Nc1ccccc1F)N1CCCCN2[C@@H](CO)[C@H](c3ccc(C#Cc4ccccc4)cc3)[C@@H]2C1,·,-78,-1,95*,?,115*,119*,104*
C[C@H]1CCCCO[C@@H](CN(C)C(=O)Nc2ccc(C(F)(F)F)cc2)[C@@H](C)CN([C@@H](C)CO)C(=O)c2cc(NC(=O)Cc3ccccc3)ccc2O1,·,-63,-1,?,107*,111*,11,24*
N#C[C@@H]1[C@H](c2ccc(C#CC3CCCCC3)cc2)[C@H](CO)N1C(=O)Cc1ccccn1,·,-39,0,98*,92,112*,17,28
C[C@H](CO)N1C[C@H](C)[C@@H](CN(C)C(=O)c2ccc(F)cc2)Oc2cc(C3=CCCCC3)ccc2S1(=O)=O,0,-73,-4,?,110*,52,31,48*
C[C@H]1CN([C@@H](C)CO)C(=O)c2cc(NC(=O)Nc3ccc(F)cc3)ccc2O[C@H]1CN(C)Cc1ccc(C(=O)Nc2ccccc2N)cc1,0,-71,-4,51,·,·,·,·
CCCNC(=O)N1[C@@H]2CN(C(=O)Nc3cccc(F)c3)c3ccccc3[C@@H]2[C@@H]1CO,·,0,-1,-18,·,·,·,·
COc1ccccc1-c1ccc2c(c1)[C@H]1[C@H](CCN1C(=O)C1CCCC1)[C@H](CO)N2,·,-75,·,·,·,·,·,·
C[C@@H]1CCCCO[C@H](CN(C)Cc2ccc3c(c2)OCO3)[C@H](C)CN([C@H](C)CO)C(=O)c2cc(NC(=O)Nc3ccc(F)cc3)ccc2O1,·,-74,-4,96*,103*,59,21,104*
COc1ccc(-c2ccccc2[C@H]2[C@@H](CO)N(C(=O)C3CCCCC3)[C@H]2C#N)cc1,·,10,0,·,·,·,·,·
C[C@@H]1CCCCO[C@@H](CN(C)S(=O)(=O)c2ccccc2)[C@@H](C)CN([C@H](C)CO)C(=O)c2cc(NS(=O)(=O)c3ccc(Cl)cc3)ccc2O1,·,-34,0,63,·,·,·,·
C[C@@H]1CCCCO[C@@H](CN(C)Cc2ccccc2)[C@@H](C)CN([C@@H](C)CO)C(=O)c2cc(NC(=O)Nc3cccc4ccccc34)ccc2O1,2,-19,1,115*,107*,109*,18,6
C[C@@H]1CN([C@@H](C)CO)S(=O)(=O)c2ccc(-c3ccncc3)cc2O[C@@H]1CN(C)Cc1ccccc1,·,-29,-1,86,·,·,·,·
C[C@H]1CN([C@@H](C)CO)C(=O)c2cc(NC(=O)c3ccncc3)ccc2O[C@@H]1CN(C)Cc1ccc(C(F)(F)F)cc1,2,7,0,75,·,·,·,·
COc1ccc(-c2cnc3c(c2)C(=O)N([C@H](C)CO)C[C@@H](C)[C@H](CN(C)C(=O)NC2CCCC2)O3)cc1,0,-34,2,9,·,·,·,·
C[C@H](CO)N1C[C@H](C)[C@H](CN(C)C(=O)C2CC2)Oc2cc(-c3ccccc3F)ccc2S1(=O)=O,-1,-58,-1,109*,70,16,15,64*
CCCC#Cc1ccc2c(c1)O[C@H](CN(C)Cc1ccc3c(c1)OCO3)[C@@H](C)CN([C@H](C)CO)S2(=O)=O,0,·,-1,101*,98*,92,26,106*
C[C@@H]1CN([C@@H](C)CO)C(=O)c2cc(NS(=O)(=O)c3cn(C)cn3)ccc2O[C@@H](C)CCCCO[C@H]1CN(C)CC1CCCCC1,3,13,0,-40,·,·,·,·
SMILES,IDH1 mut inh,Pf Dd2 growth,GASC1 inh,T cruzi growth-1,T cruzi growth-2,T cruzi growth-3,3T3 cytotox,NIH3T3 tox 2
C[C@H]1CN([C@@H](C)CO)C(=O)Cc2cc(NC(=O)CCCCCC(=O)Nc3ccccc3N)ccc2O[C@@H]1CN(C)C(=O)NC1CCCCC1,0,-2,0,48,·,·,·,·
C[C@H](CO)N1C[C@H](C)[C@H](CN(C)Cc2ccc(Oc3ccccc3)cc2)Oc2ccc(NS(=O)(=O)c3ccc(Cl)cc3)cc2C1=O,·,-6,1,?,107*,64,0,104*
CN1c2ccc(-c3ccccc3F)cc2[C@@H]2[C@@H](CCN2C(=O)Cc2ccccn2)[C@@H]1CO,·,-49,4,104*,101*,40,6,17
CN1c2ccc(C#Cc3cccnc3)cc2[C@H]2[C@H](CCN2C(=O)C2CC2)[C@@H]1CO,·,-45,6,79,·,·,·,·
COc1ccc(S(=O)(=O)N(C)C[C@@H]2Oc3cc(-c4cccc(F)c4)ccc3S(=O)(=O)N([C@@H](C)CO)C[C@H]2C)cc1,3,?,3,·,·,·,·,·
C[C@H](CO)N1C[C@H](C)[C@H](CN(C)Cc2ccccc2)Oc2ccc(NC(=O)NC3CCCCC3)cc2C1=O,·,29,-1,4,·,·,·,·
COc1ccc(S(=O)(=O)N(C)C[C@@H]2Oc3cc(-c4ccccc4OC)ccc3S(=O)(=O)N([C@@H](C)CO)C[C@H]2C)cc1,·,?,0,125*,106*,87,?,51*
